Experimental data: ChEMBL document CHEMBL3352213, “Development of dual targeting inhibitors against aggregations of amyloid-β and tau protein” (Eur J Med Chem, 2014)

What was measured:
[1] = biological target: T1, Amyloid-beta precursor protein (Homo sapiens, UniProt P05067); assay: Inhibition of amyloid beta (1-42) aggregation (unknown origin) after 24 hrs by thioflavin T fluorescence method
[2] = biological target: T2, Microtubule-associated protein tau (Homo sapiens, UniProt P10636); assay: Inhibition of His-tagged human brain tau 3R MBD aggregation after 16 hrs by thioflavin T fluorescence method
T2 sequence (P10636 whole entry): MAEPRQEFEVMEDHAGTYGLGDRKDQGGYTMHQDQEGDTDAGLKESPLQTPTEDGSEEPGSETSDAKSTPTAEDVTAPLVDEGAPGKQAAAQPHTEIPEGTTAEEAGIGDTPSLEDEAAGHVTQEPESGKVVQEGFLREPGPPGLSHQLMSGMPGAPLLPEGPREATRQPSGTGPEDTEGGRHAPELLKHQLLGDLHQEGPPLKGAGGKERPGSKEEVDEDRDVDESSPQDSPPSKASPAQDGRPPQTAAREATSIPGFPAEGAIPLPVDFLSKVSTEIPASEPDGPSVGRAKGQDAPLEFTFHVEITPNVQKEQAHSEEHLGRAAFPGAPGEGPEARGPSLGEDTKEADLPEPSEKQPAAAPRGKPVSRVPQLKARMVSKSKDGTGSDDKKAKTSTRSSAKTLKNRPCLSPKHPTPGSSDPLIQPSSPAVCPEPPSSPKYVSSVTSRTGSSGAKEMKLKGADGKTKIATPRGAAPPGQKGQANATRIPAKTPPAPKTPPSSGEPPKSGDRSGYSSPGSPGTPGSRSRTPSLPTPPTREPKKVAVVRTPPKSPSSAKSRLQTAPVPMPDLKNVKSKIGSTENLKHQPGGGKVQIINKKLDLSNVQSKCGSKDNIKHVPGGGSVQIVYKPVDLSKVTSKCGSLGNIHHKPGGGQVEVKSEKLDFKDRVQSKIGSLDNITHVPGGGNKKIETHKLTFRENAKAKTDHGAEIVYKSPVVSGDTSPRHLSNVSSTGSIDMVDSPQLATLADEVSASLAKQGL

[3] = biological target: T1, Amyloid-beta precursor protein; assay: Inhibition of amyloid beta (1-42) aggregation (unknown origin) at 10 uM after 24 hrs by thioflavin T fluorescence method
[4] = biological target: T2, Microtubule-associated protein tau; assay: Inhibition of His-tagged human brain tau 3R MBD aggregation at 10 uM after 16 hrs by thioflavin T fluorescence method
Summary of the method: (§1)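 His-tagged 3R MBD tau expressed in E. coli BL21(DE3), purified by Ni-chelate chromatography, dialysed against ammonium acetate and freeze-dried. Tau 10 μM plus heparin 10 μM in 50 mM Tris–HCl pH 7.6 with compound (0.1–10 μM, DMSO), incubated 37 °C 16 h in the dark. Background fluorescence read first, then 10 μM ThT added; ThT fluorescence at ex 440/em 486 nm.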

[5] = biological target: T1, Amyloid-beta precursor protein; assay: Inhibition of amyloid beta (1-42) aggregation (unknown origin) at 1 uM after 24 hrs by thioflavin T fluorescence method
[6] = biological target: T2, Microtubule-associated protein tau; assay: Inhibition of His-tagged human brain tau 3R MBD aggregation at 1 uM after 16 hrs by thioflavin T fluorescence method; summary of the method: as §1

T1 sequence (P05067 whole entry): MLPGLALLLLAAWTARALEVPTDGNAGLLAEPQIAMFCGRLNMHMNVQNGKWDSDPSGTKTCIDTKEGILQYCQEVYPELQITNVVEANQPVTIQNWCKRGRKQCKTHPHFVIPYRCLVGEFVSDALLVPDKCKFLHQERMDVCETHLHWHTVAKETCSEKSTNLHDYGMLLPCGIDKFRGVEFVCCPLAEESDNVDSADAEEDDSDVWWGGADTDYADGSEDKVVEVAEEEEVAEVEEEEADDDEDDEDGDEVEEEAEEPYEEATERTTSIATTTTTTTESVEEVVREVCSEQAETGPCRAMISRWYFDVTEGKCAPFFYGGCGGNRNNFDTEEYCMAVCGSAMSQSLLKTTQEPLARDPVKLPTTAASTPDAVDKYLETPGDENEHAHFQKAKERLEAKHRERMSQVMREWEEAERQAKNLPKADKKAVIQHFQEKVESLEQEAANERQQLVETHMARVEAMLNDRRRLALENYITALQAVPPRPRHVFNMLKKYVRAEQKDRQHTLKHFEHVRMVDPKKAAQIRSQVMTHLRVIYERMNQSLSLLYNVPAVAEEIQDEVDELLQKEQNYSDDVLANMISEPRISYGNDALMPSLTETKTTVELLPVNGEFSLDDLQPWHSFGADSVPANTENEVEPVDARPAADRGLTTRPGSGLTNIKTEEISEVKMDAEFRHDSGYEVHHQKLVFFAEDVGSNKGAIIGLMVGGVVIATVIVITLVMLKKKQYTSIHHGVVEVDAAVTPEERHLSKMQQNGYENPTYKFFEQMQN

COc1ccc(-c2cc3c(s2)c2sc(-c4ccc(/C=C(\C#N)C(N)=O)s4)cc2n3C(C)(C)C)cc1
IC50 [1]: 0.55 µM
IC50 [2]: 0.3 µM

O=c1c(O)c(-c2ccc(O)c(O)c2)oc2c(O)c(O)cc(O)c12 [GOSSYPETIN]
IC50 [1]: < 3 µM
IC50 [2]: < 3 µM

N#CC(C#N)=Cc1ccc(-c2ccc(-c3ccc(N(c4ccccc4)c4ccccc4)cc3)c3nsnc23)s1
IC50 [1]: > 10 µM
IC50 [2]: > 10 µM
inhibition [3]: 30%
inhibition [4]: 15%

O=Cc1ccc(-c2ccc(-c3ccc(N(c4ccccc4)c4ccccc4)cc3)c3nsnc23)s1
IC50 [1]: > 10 µM
IC50 [2]: > 10 µM
inhibition [3]: 44%
inhibition [4]: 11%

O=Cc1ccc(-c2ccc(-c3ccc(N(c4ccccc4)c4ccccc4)cc3)s2)s1
IC50 [1]: 7.1 µM
IC50 [2]: > 10 µM
inhibition [4]: 12%

O=Cc1ccc(-c2ccc(-c3ccc4[nH]ccc4c3)s2)s1
IC50 [1]: > 10 µM
IC50 [2]: 1.6 µM
inhibition [3]: 46%

COc1ccc(-c2ccc(-c3ccc(C=C(C#N)C#N)s3)s2)cc1
IC50 [1]: < 1 µM
IC50 [2]: > 10 µM
inhibition [5]: 78%
inhibition [4]: 28%

N#C/C(=C\c1ccc(-c2ccc(-c3ccc(N(c4ccccc4)c4ccccc4)cc3)c3nsnc23)s1)C(N)=O
IC50 [1]: > 10 µM
IC50 [2]: > 10 µM
inhibition [3]: 46%
inhibition [4]: 24%

CC(C)(C)n1c2cc(-c3ccc(N(c4ccccc4)c4ccccc4)cc3)sc2c2sc(-c3ccc(C=C(C#N)C#N)s3)cc21
IC50 [1]: > 10 µM
IC50 [2]: > 10 µM
inhibition [3]: 16%
inhibition [4]: 18%

CNc1ccc2nc3ccc(N(C)C)cc3[s+]c2c1
IC50 [1]: < 3 µM
IC50 [2]: < 3 µM

CN(C)c1ccc2nc3ccc(=[N+](C)C)cc-3sc2c1 [METHYLENE BLUE CATION]
IC50 [1]: 0.55 µM

COc1ccc(-c2cc3c(s2)c2sc(-c4ccc(C=C(C#N)C#N)s4)cc2n3C(C)(C)C)cc1
IC50 [1]: > 10 µM
IC50 [2]: > 10 µM
inhibition [3]: 18%
inhibition [4]: 27%

CN(C)c1ccc2nc3ccc(N)cc3[s+]c2c1
IC50 [1]: < 3 µM
IC50 [2]: < 3 µM

N#CC(C#N)=Cc1ccc(-c2ccc(-c3ccc(N(c4ccccc4)c4ccccc4)cc3)s2)s1
IC50 [1]: > 10 µM
IC50 [2]: > 10 µM
inhibition [3]: 43%
inhibition [4]: 14%

COc1ccc(-c2cc3c(s2)c2sc(-c4ccc(C=O)s4)cc2n3C(C)(C)C)cc1
IC50 [1]: 0.38 µM
IC50 [2]: 0.29 µM
inhibition [6]: 74%
inhibition [5]: 61%

N#C/C(=C\c1ccc(-c2ccc(-c3ccc(N(c4ccccc4)c4ccccc4)cc3)s2)s1)C(N)=O
IC50 [1]: 1.5 µM
IC50 [2]: > 10 µM
inhibition [4]: 29%

CN1C(=O)C(=Cc2ccc(-c3ccc(-c4ccc(N(c5ccccc5)c5ccccc5)cc4)s3)s2)C(=O)N(C)C1=O
IC50 [1]: > 10 µM
IC50 [2]: > 10 µM
inhibition [3]: 18%
inhibition [4]: 7%

CC(C)(C)n1c2cc(-c3ccc(N(c4ccccc4)c4ccccc4)cc3)sc2c2sc(-c3ccc(C=O)s3)cc21
IC50 [1]: > 10 µM
IC50 [2]: > 10 µM
inhibition [3]: 36%
inhibition [4]: 15%

COc1ccc(-c2ccc(-c3ccc(C=O)s3)s2)cc1
IC50 [1]: > 10 µM
IC50 [2]: > 10 µM
inhibition [3]: 0%
inhibition [4]: 18%

CC(C)(C)n1c2cc(-c3ccc(N(c4ccccc4)c4ccccc4)cc3)sc2c2sc(-c3ccc(/C=C(\C#N)C(N)=O)s3)cc21
IC50 [1]: > 10 µM
IC50 [2]: > 10 µM
inhibition [3]: 36%
inhibition [4]: 33%

N#C/C(=C\c1ccc(-c2ccc(-c3ccc(N(c4ccccc4)c4ccccc4)cc3)s2)s1)C(=O)O
IC50 [1]: < 0.41 µM
IC50 [2]: 1.7 µM
inhibition [5]: 82%

O=C1NC(=O)C(=Cc2ccc(-c3ccc(-c4ccc(N(c5ccccc5)c5ccccc5)cc4)s3)s2)C(=O)N1
IC50 [1]: > 10 µM
IC50 [2]: > 10 µM
inhibition [3]: 0%
inhibition [4]: 12%
